According to article PMC3770188 (ACS medicinal chemistry letters, 2013):
Where two headings read alike, the source gives them in different places.

Tests used:
spermatogenesis in mice [1] = details: oral, low levels; cited from earlier work
spermatogenesis in mice [2] = test: Oral administration, effect on spermatogenesis in mice; assay type: in vivo, CD1 mice; details: for Morphology of caudal epididymides: oral 10 mg/kg for 7 days; for Morphology of caudal epididymides / Epididymal sperm motility: 1-month post-treatment; for Testicular weight compared with control: oral 2 and 10 mg/kg for 7 days, mean±SD of five mice; for Effect on spermatogenesis (testis morphology): oral 2.0 and 10 mg/kg for 7 days, one-month after dosing; for Epididymal sperm motility: oral, 7 days
In short: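 Male CD1 mice received test compound by oral gavage daily at 2 or 10 mg/kg for 7 days; controls got vehicle alone for 7 days. Body weight was monitored throughout. One month post-treatment, testes were collected and weighed (mean ± SD, five mice per regimen; […] Student's t-test vs age-matched controls). Testes and epididymides were sectioned for histology with tubule staging.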

RARβ = target: T1, RARβ (Homo sapiens, UniProt P10826); test: Transactivation competition assay; assay type: cell-based; details: HeLa cells, 10^−7M ATRA, increasing concentrations of retinoid, 24 hours
T1 sequence (P10826 1-455): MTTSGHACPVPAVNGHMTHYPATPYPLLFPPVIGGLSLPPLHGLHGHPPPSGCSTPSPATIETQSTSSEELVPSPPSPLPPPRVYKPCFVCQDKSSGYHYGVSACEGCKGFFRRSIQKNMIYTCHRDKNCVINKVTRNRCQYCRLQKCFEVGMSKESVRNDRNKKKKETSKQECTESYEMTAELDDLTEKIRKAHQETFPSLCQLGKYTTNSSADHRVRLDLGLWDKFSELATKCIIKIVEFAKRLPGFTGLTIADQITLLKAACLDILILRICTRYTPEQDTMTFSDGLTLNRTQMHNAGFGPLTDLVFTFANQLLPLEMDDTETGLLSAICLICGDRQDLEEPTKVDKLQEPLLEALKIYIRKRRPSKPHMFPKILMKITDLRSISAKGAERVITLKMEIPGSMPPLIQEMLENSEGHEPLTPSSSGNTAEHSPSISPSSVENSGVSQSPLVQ
In short: (§1)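 HeLa cells were cotransfected with receptor/CAT reporter constructs plus a constant β-galactosidase plasmid as internal control. Cells were incubated with submaximal ATRA (10–7 M) plus increasing concentrations of test compound, and CAT expression was measured after 24 h. Dilution medium without retinoid served as vehicle control and ATRA as positive control.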

RARγ = target: T2, RARγ (Homo sapiens, UniProt P13631); test: Transactivation competition assay; assay type: cell-based; details: HeLa cells, 10^−7M ATRA, increasing concentrations of retinoid, 24 hours
T2 sequence (P13631 1-454): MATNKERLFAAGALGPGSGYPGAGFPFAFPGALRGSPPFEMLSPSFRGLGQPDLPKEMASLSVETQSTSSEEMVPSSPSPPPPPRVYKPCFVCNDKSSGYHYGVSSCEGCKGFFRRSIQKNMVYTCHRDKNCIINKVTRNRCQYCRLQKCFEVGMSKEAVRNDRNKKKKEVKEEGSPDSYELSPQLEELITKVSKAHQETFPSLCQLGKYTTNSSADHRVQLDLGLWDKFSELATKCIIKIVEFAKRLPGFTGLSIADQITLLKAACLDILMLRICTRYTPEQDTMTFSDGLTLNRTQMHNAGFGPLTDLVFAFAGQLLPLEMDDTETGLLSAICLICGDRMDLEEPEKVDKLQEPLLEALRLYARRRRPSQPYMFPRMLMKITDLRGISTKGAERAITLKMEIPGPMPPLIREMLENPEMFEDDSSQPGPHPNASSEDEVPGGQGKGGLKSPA
In short: as §1

spermatogenesis in mice [3] = test: IV and IP administration, effect on spermatogenesis in mice; assay type: in vivo, CD1 mice
In short: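 Male CD1 mice dosed daily with test compound at 10 mg/kg by IV (for 3, 6 or 7 days; n = 2 for 6 and 7 days) or IP (7 days), against vehicle-only controls. Testes taken […] were sectioned and examined histologically for spermatid alignment and release in tubules. Reversibility was assessed by testis histology 4 weeks post-treatment.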

RARs [4] = details: concomitantly transfected RARs; cited from earlier work
RARs [5] = test: Transactivation assay; assay type: cell-based; details: concomitantly transfected RARs

| Structure (SMILES) | Effect on spermatogenesis in mice (spermatogenesis in mice [1]) | Side-effects in mice (spermatogenesis in mice [1]) | Morphology of caudal epididymides (spermatogenesis in mice [2]) | Testicular weight compared with control (spermatogenesis in mice [2]) | Effect on spermatogenesis (testis morphology) (spermatogenesis in mice [2]) | Epididymal sperm motility (spermatogenesis in mice [2]) | Competition of ATRA-induced CAT expression, RARβ (RARβ) | Competition of ATRA-induced CAT expression, RARγ (RARγ) | Effect on spermatid alignment and sperm release (spermatogenesis in mice [3]; IV 10 mg/kg for 6 and 7 days, one-day post-treatment) | Effect on spermatogenesis 4-weeks post-treatment (reversibility) (spermatogenesis in mice [3]; IV, 4-weeks post-treatment) | Induction of RARE-CAT reporter expression by compound alone (RARs [4]) | Induction of RARE-CAT reporter expression by compound alone (RARs [5]) |
| --- | --- | --- | --- | --- | --- | --- | --- | --- | --- | --- | --- | --- |
| CC1(C)CC=C(c2ccccc2)c2cc(/C=C/c3ccc(C(=O)O)cc3)ccc21 [compound 1] | inhibited spermatogenesis | without any observable side-effects | – | – | – | – | – | – | – | – | – | – |
| Cc1ccc(C2=CCC(C)(C)c3ccc(C(=O)Nc4ccc(C(=O)O)cc4)cc32)cc1 [compound 2] | – | – | appeared normal | No significant differences | no effect on spermatogenesis | normal motility | minimal activity | minimal activity | Acute disruptive effects | No effect on spermatogenesis | did not, by themselves, induce reporter expression | – |
| CC1(C)CC=C(c2cnc3ccccc3c2)c2cc(C(=O)Nc3ccc(C(=O)O)cc3)ccc21 [compound 3] | – | – | appeared normal | No significant differences | no effect on spermatogenesis | normal motility | minimal activity | minimal activity | – | – | – | did not, by themselves, induce reporter expression |
